5HT1E antag = blocks the human 5-HT1E serotonin receptor. P28566. CHO 5-HT1E Ga15 NFAT-bla reporter, FRET, antagonist. inhibition, % at 6 µM. 65,000 compounds, 0.99% hits. AID 571;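 active means inhibition above a set limit, the mean inhibition across every tested compound plus 3 SD, cut at about 29% in these data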;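 further: signal is the 460 over 535 nm emission ratio of beta-lactamase substrate; 0% = agonist plus DMSO wells and 100% = wells without agonist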
5HT1a antag = 5-HT1a (human) receptor antagonism; AID 612; inhibition, % at 10 µM; P08908; CHO 5-HT1a Ga15 NFAT-bla reporter, antagonist mode; 62,000 compounds, 0.68% hits;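 active means inhibition above the mean of all tested compounds plus 3 SD, cut at about 43% in these data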;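 further: receptor stimulated by 5-CT agonist at 100 nM near EC80; beta-lactamase reporter measured by ratiometric fluorescence of a cleavable substrate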
S1P1 ag-PAM = S1P1 (human) agonism or agonism potentiation | 56,000 compounds, 0.57% hits | activation, % at 9.5 µM | S1P1 CRE-bla cells, forskolin, beta-lactamase FRET, potentiator mode; S1P1 agonist co-added at EC20, 2 nM; 100% = saturating reference agonist, 0% = basal | P21453;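 active means activation above a cutoff set at the mean activation of all tested compounds plus 3 SD, cut at about 54% in these data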;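 further: forskolin at 4 µM as EC80 and the EC20 agonist is SEW2871; 100% = SEW2871 at its EC100 plus forskolin at EC80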
S1P3 ag = S1P3 (human) receptor agonism; Q99500; S1P3 NFAT-BLA reporter cells, FRET ratio; relative to 1 µM S1P, basal subtracted; activation, % at 4.5 µM; 60,000 compounds, 0.1% hits; AID 373;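 active means activation above the screen-wide mean plus 3 SD, cut at about 4.5% in these data, passing the limit was not always enough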
Target sequence (Q99500 whole entry, looked up): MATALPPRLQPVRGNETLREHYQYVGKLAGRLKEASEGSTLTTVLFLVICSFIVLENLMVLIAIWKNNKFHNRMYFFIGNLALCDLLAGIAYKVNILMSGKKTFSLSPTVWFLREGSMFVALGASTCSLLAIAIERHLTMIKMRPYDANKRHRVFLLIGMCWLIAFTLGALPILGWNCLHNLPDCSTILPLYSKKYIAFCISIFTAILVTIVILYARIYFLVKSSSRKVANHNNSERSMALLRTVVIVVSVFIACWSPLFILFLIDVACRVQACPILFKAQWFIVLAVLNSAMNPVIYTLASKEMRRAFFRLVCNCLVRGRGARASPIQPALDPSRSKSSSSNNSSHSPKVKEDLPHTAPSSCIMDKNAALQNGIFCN
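Measure – % activation relative to 1 µM S1P (100%), per plate · System – stable CHO line with human S1P3, Gα16, NFAT-BLA reporter · Timing – cells plated overnight, compound 4 h 37 °C, substrate 2 h RT · Technique – fluorescent BLA substrate, ex 405 nm, em 460/535 nm ratio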
HTR1E agonist = 5-HT1E (human) receptor agonism; P28566; CHO 5-HT1E Ga15 NFAT-bla reporter, FRET; 0% DMSO wells, 100% control agonist wells; activation, % at 6 µM; 65,000 compounds, 0.69% hits; AID 574;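 active means activation above a set limit, the screen-wide mean activation plus 3 SD, cut at about 8.5% in these data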;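 further: 100% = positive control agonist at 1 µM giving full maximal response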
5HT1a ag = agonists of human 5-HT1a serotonin receptor | CHO 5-HT1a Ga15 NFAT-bla reporter, FRET ratio; 0% basal, 100% maximal reference agonist | 65,000 compounds, 0.56% hits | activation, % at 10 µM | AID 567 | P08908;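 active means activation above the screen-wide mean activation plus 3 SD, cut at about 19% in these data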;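 further: 0% = DMSO wells and 100% = 5-CT at EC100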
Starred values were filed as active, the others as inactive; . = no result shown. The list is not random: actives were taken first. Their share in the collection is about 3%.

SMILES	5HT1E antag	5HT1a antag	S1P1 ag-PAM	S1P3 ag	HTR1E agonist	5HT1a ag
COc1ccccc1-c1cc(C(F)(F)F)nc(S(=O)(=O)CCCC(=O)N2CCCCC2C)n1 (stereo unspecified)	1.6	63.7*	2.9	-0.4	4.5	4.5
COc1ccc(-c2nc(CS(=O)CC(=O)NCc3ccco3)c(C)o2)cc1OC (stereo unspecified)	29.2*	6.2	-1.4	0.2	0.0	0.2
COc1ccc(C2C=C(c3cccs3)Nc3nc(CCCO)nn32)cc1 (stereo unspecified)	37.3*	28.3	27.0	-0.4	-1.4	-5.2
NC(=O)c1ccc(OCC(F)(F)C(F)(F)C(F)(F)C(F)(F)C(F)(F)C(F)F)cc1	8.8	17.3	62.8*	-1.3	-1.9	-2.4
CN1C(=O)CC(N2CCN(c3ccc(Cl)c(Cl)c3)CC2)C1=O (stereo unspecified)	40.0*	.	-1.2	-5.2	0.2	4.3
CCOC(=O)c1cccc2c1-c1ccccc1/C2=N/O	21.1	30.4	62.0*	-1.4	0.2	-1.9
COc1ccc(-c2nc(CN3CCC(C(=O)NC(C)C)CC3)c(C)o2)cc1OC	1.4	0.6	-5.8	0.4	-0.1	0.2
c1ccc(-c2csc3nnc(SCc4ccc5c(c4)OCO5)n23)cc1	29.4*	2.0	-21.0	-0.5	1.3	-2.6
COC(=O)c1cc(CC(=O)c2ccc(O)cc2O)c(C)o1	6.0	4.9	12.1	0.0	0.4	284.3*
COCCCNC(=O)CS(=O)Cc1nc(-c2cccc(OC)c2)oc1C (stereo unspecified)	-5.9	11.5	0.3	-0.6	8.9*	-1.3
CCC(C)(C(=O)NC1CCCC1)N(Cc1ccco1)C(=O)c1ccc2c(c1)OCO2 (stereo unspecified)	-20.1	49.0*	1.2	-1.4	-0.2	-1.9
CCCC(=O)Nc1ccc2oc(-c3ccc(OC)c(Br)c3)nc2c1	6.2	-9.5	98.1*	-0.5	0.3	0.6
CCOCCn1c(CN2CCOCC2)nc2c1c(=O)[nH]c(=O)n2C	1.9	2.8	-4.1	-0.4	-0.2	-4.1
COc1ccc(-c2nc(CS(=O)CC(=O)N3CCCC3)c(C)o2)cc1 (stereo unspecified)	9.5	-3.4	-14.5	0.3	0.4	100.9*
Cc1nn(-c2ccccc2)c(Cl)c1C(=O)Nc1nnc(C2CCCC2)s1	2.2	9.2	-10.1	-0.3	0.0	0.9
CCn1ncc(C2=NOC(C(=O)NCc3ccc(Cl)cc3)C2)c1C (stereo unspecified)	58.4*	42.0	-16.5	-1.1	-0.9	-4.9
COc1ccc(-c2cc(O)cc(O)c2)cc1	11.9	7.4	.	-1.0	-0.6	-0.3
CC1(C)Cc2cccc(OCC(O)CNCc3ccccn3)c2O1 (stereo unspecified)	10.3	20.6	14.3	-1.5	0.0	-0.8
CN1C(=O)C2(N=c3ccccc3=N2)c2ccccc21	-8.5	.	-75.8	0.6	1.7	3.4
Cc1ccc(C)c(N2CCN(C(c3ccncc3)c3nnnn3Cc3ccccc3)CC2)c1 (stereo unspecified)	1.8	-174.0	7.1	-0.9	36.5*	0.1
CC(=O)c1sc(N2C(=O)c3oc4ccccc4c(=O)c3C2c2ccc(C)o2)nc1C (stereo unspecified)	16.1	1.8	-9.2	-0.4	0.9	-2.0
COc1ccc(-c2csc(N(CC3CCCO3)C(=O)c3cccs3)n2)cc1 (stereo unspecified)	5.0	14.8	-3.7	-1.8	0.8	0.9
N#Cc1nc(COc2cccc(Cl)c2)oc1N1CCCC1	-0.3	2.6	-0.2	-0.2	0.0	23.3*
CCc1nnc(NC(=O)CSc2nnc(-c3ccc(O)cc3)n2-c2ccccc2)s1	-5.7	1.3	8.5	-1.0	-1.0	-2.6
Cc1oc(-c2cccs2)nc1CS(=O)CC(=O)NC1CCCCCC1 (stereo unspecified)	0.4	8.5	9.6	-0.9	0.5	-2.3
Cc1ccc(C(C)C)c(OCc2ccc(-c3nnco3)cc2)c1	16.1	10.0	97.9*	-1.6	-1.2	-1.4
CCC(=O)Nc1cc(C)c(NC(=O)c2ccccc2OC)cn1	-1.6	-15.8	0.5	0.2	13.6*	-2.5
CC(=O)Nc1nc2n(n1)C(c1ccc(F)cc1)C=C(c1ccccc1)N2 (stereo unspecified)	24.6	20.2	29.9	-0.3	-0.6	0.2
CCOC(=O)c1c(C)oc2c1c(C=NCC1CCCO1)c(O)c1ccccc12 (stereo unspecified)	31.1*	63.9*	1.4	-1.3	-0.3	-2.5
